Laboratory results as given in ChEMBL document CHEMBL1143779, “Antiviral 2,5-disubstituted imidazo[4,5-c]pyridines: from anti-pestivirus to anti-hepatitis C virus activity” (Bioorg Med Chem Lett, 2007).
Calls of active or inactive are those of the source. The calls are words filed in the database; no cut-off is given here.

Experiments:
[1] = system: Hepatitis C virus; experiment: Antiviral activity against HCV in Huh 5-2 cells assessed as […]; type: functional, organism-based, Hepacivirus hominis
Outline: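 Huh 5-2 cells were seeded at 5×10³/well in complete DMEM with G418. After 24 h at 37 °C (5% CO₂), the medium was replaced with threefold serial compound dilutions in DMEM without G418 and incubated for 4 days. Values are means of 4–6 independent experiments.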

[2] = Cytotoxicity against MDBK cells; type: cell-based, Bos taurus; details: cattle
Outline: (§1)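 MDBK or Huh 5-2 cells seeded at 5 · 10³ cells/well in MEM-FCS; serial compound dilutions added 24 h later. Read-out OD490 nm, expressed as OD treated/OD untreated control.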

[3] = system: Bovine viral diarrhea virus 1; experiment: Antiviral activity against BVDV in MDBK cells assessed as reduction of virus-induced cytopathic effect; type: functional, organism-based; details: Bovine viral diarrhea virus isolates and strains
[4] = (§2) Selectivity index, ratio of CC50 for MDBK cells to EC50 for BVDV; type: functional
[5] = Selectivity index, ratio of CC50 for Huh 5-2 cells to EC50 for HCV; type: functional
[6] = Cytotoxicity against Huh 5-2 cells; type: cell-based; details: human; outline: as §1
[7] = system: MDBK; experiment: as §2; type: functional

## COc1cccc(-c2nc3ccn(Cc4ccc(Br)cc4)cc-3n2)c1
[1]
  EC50: 18 µM
[2]
  CC50: > 33 µM
[3]
  EC50: 0.05 µM
[4]
  Ratio CC50/EC50: >660
[5]
  Ratio CC50/EC50: 2
[6]
  CC50: 28 µM

## Brc1ccc(Cn2ccc3nc(-c4cc(Br)cc(Br)c4)nc-3c2)cc1
[1]
  EC50: > 96 µM
[2]
  CC50: > 33 µM
[3]
  EC50: > 33 µM
[7]
  Activity: inactive
[5]
  Activity: inactive
[6]
  CC50: > 96 µM

## Brc1ccc(Cn2ccc3nc(-c4cccc(I)c4)nc-3c2)cc1
[1]
  EC50: 5.7 µM
[2]
  CC50: > 33 µM
[3]
  EC50: 0.07 µM
[4]
  Ratio CC50/EC50: >83
[5]
  Ratio CC50/EC50: 2
[6]
  CC50: 12 µM

## Fc1cccc(-c2nc3ccn(Cc4ccc(Br)cc4)cc-3n2)c1
[1]
  EC50: > 44 µM
[2]
  CC50: > 33 µM
[3]
  EC50: 0.04 µM
[4]
  Ratio CC50/EC50: >825
[5]
  Activity: inactive
[6]
  CC50: 44 µM

## Brc1ccc(Cn2ccc3nc(CCCc4ccccc4)nc-3c2)cc1
[1]
  EC50: 7.4 µM
[2]
  CC50: 22 µM
[3]
  EC50: 3 µM
[4]
  Ratio CC50/EC50: 8
[5]
  Ratio CC50/EC50: 2
[6]
  CC50: 12 µM

## Clc1ccc(-c2nc3ccn(Cc4ccc(Br)cc4)cc-3n2)cc1
[1]
  EC50: 13 µM
[2]
  CC50: > 33 µM
[3]
  EC50: 0.7 µM
[4]
  Ratio CC50/EC50: >47
[5]
  Activity: inactive
[6]
  CC50: 17 µM

## Brc1ccc(Cn2ccc3nc(Cc4ccccc4)nc-3c2)cc1
[1]
  EC50: 79 µM
[2]
  CC50: > 33 µM
[3]
  EC50: > 33 µM
[7]
  Activity: inactive
[5]
  Ratio CC50/EC50: >2
[6]
  CC50: > 132 µM

## Cc1ccccc1-c1nc2ccn(Cc3ccc(Br)cc3)cc-2n1
[1]
  EC50: 24 µM
[2]
  CC50: > 33 µM
[3]
  EC50: 0.061 µM
[4]
  Ratio CC50/EC50: >541
[5]
  Activity: inactive
[6]
  CC50: 21 µM

## Cc1cccc(-c2nc3ccn(Cc4ccc(Br)cc4)cc-3n2)c1
[1]
  EC50: > 11 µM
[2]
  CC50: 23 µM
[3]
  EC50: 0.06 µM
[4]
  Ratio CC50/EC50: 372
[5]
  Activity: inactive
[6]
  CC50: 11 µM

## Brc1ccc(Cn2ccc3nc(/C=C/c4ccccc4)nc-3c2)cc1
[1]
  EC50: 1.7 µM
[2]
  CC50: 14 µM
[3]
  EC50: 0.16 µM
[4]
  Ratio CC50/EC50: 88
[5]
  Ratio CC50/EC50: >2
[6]
  CC50: 2.5 µM

## Brc1ccc(Cn2ccc3nc(-c4cccnc4)nc-3c2)cc1
[1]
  EC50: 109 µM
[2]
  CC50: > 33 µM
[3]
  EC50: 0.16 µM
[4]
  Ratio CC50/EC50: >206
[5]
  Activity: inactive
[6]
  CC50: 126 µM

## Brc1ccc(Cn2ccc3nc(-c4ccncc4)nc-3c2)cc1
[1]
  EC50: 14 µM
[2]
  CC50: > 33 µM
[3]
  EC50: 0.47 µM
[4]
  Ratio CC50/EC50: >70
[5]
  Ratio CC50/EC50: 3
[6]
  CC50: 38 µM

## Fc1ccc(-c2nc3ccn(Cc4ccc(Br)cc4)cc-3n2)cc1
[1]
  EC50: 31 µM
[2]
  CC50: > 33 µM
[3]
  EC50: 0.17 µM
[4]
  Ratio CC50/EC50: >194
[5]
  Activity: inactive
[6]
  CC50: 37 µM

## Cc1ccc(-c2nc3ccn(Cc4ccc(Br)cc4)cc-3n2)cc1
[1]
  EC50: 8.2 µM
[2]
  CC50: 21 µM
[3]
  EC50: 0.4 µM
[4]
  Ratio CC50/EC50: 53
[5]
  Ratio CC50/EC50: 2
[6]
  CC50: 13 µM

## Brc1ccc(Cn2ccc3nc(-c4cccs4)nc-3c2)cc1
[1]
  EC50: > 35 µM
[2]
  CC50: > 33 µM
[3]
  EC50: 0.04 µM
[4]
  Ratio CC50/EC50: >825
[5]
  Activity: inactive
[6]
  CC50: 35 µM

## Fc1ccccc1-c1nc2ccn(Cc3ccc(I)cc3)cc-2n1
[1]
  EC50: 0.79 µM
[2]
  CC50: > 33 µM
[3]
  EC50: 0.07 µM
[4]
  Ratio CC50/EC50: >478
[5]
  Ratio CC50/EC50: 74
[6]
  CC50: 58 µM

## Fc1ccccc1-c1nc2ccn(Cc3ccc(Cl)cc3)cc-2n1
[1]
  EC50: 44 µM
[2]
  CC50: > 33 µM
[3]
  EC50: 0.11 µM
[4]
  Ratio CC50/EC50: >300
[5]
  Ratio CC50/EC50: 1.5
[6]
  CC50: 68 µM

## Brc1ccc(Cn2ccc3nc(-c4cccc5ccccc45)nc-3c2)cc1
[1]
  EC50: 9.7 µM
[2]
  CC50: 23 µM
[3]
  EC50: 0.3 µM
[4]
  Ratio CC50/EC50: 77
[5]
  Activity: inactive
[6]
  CC50: 12 µM

## Brc1ccc(Cn2ccc3nc(CCc4ccccc4)nc-3c2)cc1
[1]
  EC50: 2.5 µM
[2]
  CC50: 16 µM
[3]
  EC50: > 16 µM
[7]
  Activity: inactive
[5]
  Ratio CC50/EC50: 3
[6]
  CC50: 7.6 µM

## Brc1ccc(Cn2ccc3nc(-c4ccccn4)nc-3c2)cc1
[1]
  EC50: 0.35 µM
[2]
  CC50: 10 µM
[3]
  EC50: 0.1 µM
[4]
  Ratio CC50/EC50: 96
[5]
  Ratio CC50/EC50: 15
[6]
  CC50: 5.2 µM

## Clc1ccccc1-c1nc2ccn(Cc3ccc(Br)cc3)cc-2n1
[1]
  EC50: 25 µM
[2]
  CC50: > 33 µM
[3]
  EC50: 0.33 µM
[4]
  Ratio CC50/EC50: >100
[5]
  Ratio CC50/EC50: 2
[6]
  CC50: 43 µM

## Brc1ccc(Cn2ccc3nc(CCCCc4ccccc4)nc-3c2)cc1
[1]
  EC50: > 2.2 µM
[2]
  CC50: 5 µM
[3]
  EC50: > 5 µM
[7]
  Activity: inactive
[5]
  Activity: inactive
[6]
  CC50: 2.2 µM

## Brc1ccc(Cn2ccc3nc(-c4ccc5ccccc5c4)nc-3c2)cc1
[1]
  EC50: 5.7 µM
[2]
  CC50: 7 µM
[3]
  EC50: 0.03 µM
[4]
  Ratio CC50/EC50: 259
[5]
  Ratio CC50/EC50: 2
[6]
  CC50: 9.7 µM

## Brc1ccc(Cn2ccc3nc(COc4ccccc4)nc-3c2)cc1
[1]
  EC50: 25 µM
[2]
  CC50: > 33 µM
[3]
  EC50: > 8 µM
[5]
  Ratio CC50/EC50: 1.5
[6]
  CC50: 35 µM

## Brc1ccc(Cn2ccc3nc(CSc4ccccc4)nc-3c2)cc1
[1]
  EC50: 4.9 µM
[2]
  CC50: 25 µM
[3]
  EC50: > 25 µM
[7]
  Activity: inactive
[5]
  Ratio CC50/EC50: 2
[6]
  CC50: 9.7 µM

## Brc1ccc(Cn2ccc3nc(-c4cccc(Br)c4)nc-3c2)cc1
[1]
  EC50: > 113 µM
[2]
  CC50: > 33 µM
[3]
  EC50: 0.11 µM
[4]
  Ratio CC50/EC50: >300
[5]
  Activity: inactive
[6]
  CC50: > 113 µM

## CCc1nc2ccn(Cc3ccc(Br)cc3)cc-2n1
[1]
  EC50: > 92 µM
[2]
  CC50: > 33 µM
[3]
  EC50: 0.38 µM
[4]
  Ratio CC50/EC50: >87
[5]
  Activity: inactive
[6]
  CC50: 92 µM

## Brc1ccc(Cn2ccc3nc(-c4ccc(Br)s4)nc-3c2)cc1
[1]
  EC50: > 18 µM
[2]
  CC50: > 33 µM
[3]
  EC50: 0.6 µM
[4]
  Ratio CC50/EC50: >55
[5]
  Activity: inactive
[6]
  CC50: 18 µM

## CN(C)c1cccc(-c2nc3ccn(Cc4ccc(Br)cc4)cc-3n2)c1
[1]
  EC50: > 79 µM
[2]
  CC50: 24 µM
[3]
  EC50: 0.14 µM
[4]
  Ratio CC50/EC50: 171
[5]
  Activity: inactive
[6]
  CC50: 79 µM

## FC(F)(F)c1cccc(-c2nc3ccn(Cc4ccc(Br)cc4)cc-3n2)c1
[1]
  EC50: 23 µM
[2]
  CC50: > 33 µM
[3]
  EC50: 0.5 µM
[4]
  Ratio CC50/EC50: >72
[5]
  Ratio CC50/EC50: >5
[6]
  CC50: > 116 µM

## Brc1ccc(Cn2ccc3nc(-c4ccccc4Br)nc-3c2)cc1
[1]
  EC50: 21 µM
[2]
  CC50: > 33 µM
[3]
  EC50: 0.5 µM
[4]
  Ratio CC50/EC50: >66
[5]
  Ratio CC50/EC50: 2
[6]
  CC50: 36 µM

## Brc1ccc(Cn2ccc3nc(-c4ccccc4)nc-3c2)cc1
[1]
  EC50: > 38 µM
[5]
  Activity: inactive
[6]
  CC50: 38 µM

## Clc1cccc(-c2nc3ccn(Cc4ccc(Br)cc4)cc-3n2)c1
[1]
  EC50: 83 µM
[2]
  CC50: > 33 µM
[3]
  EC50: 0.15 µM
[4]
  Ratio CC50/EC50: >220
[5]
  Ratio CC50/EC50: >2
[6]
  CC50: > 125 µM
